From PubChem
Most compounds without a hit are left out; they make up all but 9.8% or so of the library.
Rad51 HR inh: Rad51 (human) homologous recombination inhibition | Q06609 | hRad51 DNA strand exchange, fluorescence dequenching | inhibition, % at 10 µM | 0.085% of 200,000 active | AID 1385;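 active = inhibition above 40% at the single screening dose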;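 also: 0% = DMSO control wells and 100% = blanks with heterologous ssDNA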
Target sequence (Q06609 whole entry, looked up): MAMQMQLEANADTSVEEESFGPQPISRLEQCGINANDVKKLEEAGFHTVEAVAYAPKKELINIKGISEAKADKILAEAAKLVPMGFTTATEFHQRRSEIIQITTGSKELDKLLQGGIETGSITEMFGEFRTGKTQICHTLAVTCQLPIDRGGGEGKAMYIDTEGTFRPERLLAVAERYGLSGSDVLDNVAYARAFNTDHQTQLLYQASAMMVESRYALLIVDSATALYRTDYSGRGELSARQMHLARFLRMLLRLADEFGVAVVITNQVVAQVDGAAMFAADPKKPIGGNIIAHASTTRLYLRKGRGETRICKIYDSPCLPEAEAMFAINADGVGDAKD
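material = hRad51 filaments on single-stranded DNA | reagent = Donor/quencher-labelled 47-bp dsDNA substrate | compound = 10 µM final, single point | schedule = strand-exchange reaction 15 min at room temperature | measured by = fluorescein emission 520 nm, excitation 485 nm | read-out basis = % inhibition versus plate control and blank means | benchmarks = plate controls and plate blanks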
WT yeast gro inh: growth inhibition of WT yeast, mitochondrial fusion screen. 2.1% of 190,000 active. inhibition, % at 10 µM. mitochondrial fusion phenotypic screen, WT strain; in the data active = inhibition above about 58%; tested in S. cerevisiae
PMI act: activators of human phosphomannose isomerase; P34949; purified human PMI, coupled resazurin fluorescence, 20 min; hits give high values; 1 = vehicle control, 0 substrate-free wells; activation factor at 20 µM; 0.005% of 190,000 active; AID 1214;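 active = activation factor of 2 or more at 20 µM, relative to plate controls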
m-calpain inh: inhibitors of pig calpain II | 0.37% of 220,000 active | AID 1236 | inhibition, % at 16 µM | purified calpain II, fluorogenic peptide substrate, 30 min;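 active = inhibition above about 50%, limit read from the data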
PMI act satM6P: activators of human phosphomannose isomerase at near-saturating mannose 6-phosphate; P34949; coupled PMI enzyme assay, resazurin fluorescence, 20 min; hits give high values; 1 = untreated enzyme, 0 = substrate-free blank; activation factor at 20 µM; 0.34% of 190,000 active; AID 1216;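 active = activation factor of 2 or more at 20 µM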
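Test system: human PMI in coupled enzyme assay; Input: PMI at 15 ng/mL final; Medium: HEPES buffer, pH 7.4; Schedule: 20 min incubation at room temperature; Technique: resorufin fluorescence at Ex 544/Em 590 nm; Compound: 20 µM single dose; Probe or stimulus: Near-saturating mannose-6-phosphate, 1.0 mM.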
Lmaj promast: Leishmania major promastigote growth inhibition. AID 1063. Leishmania major promastigotes, resazurin fluorescence viability. inhibition, % at 10 µM. 9% of 200,000 active; in the data active = inhibition above about 50%;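 also: promastigotes grown with compound for 44 hours at 28 °C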
Numbers without * were called inactive; i = inactive; . = not tested or not shown.

SMILES	Rad51 HR inh	WT yeast gro inh	PMI act	m-calpain inh	PMI act satM6P	Lmaj promast
COc1cc(Br)cc(/C=N/NC(=O)Cc2ccc(C(F)(F)F)cc2[N+](=O)[O-])c1O	25	-4	1	-3	1	73*
Cc1[nH]c2ccccc2c1C(=O)COc1ccccc1	-11	5	1	33	0.9	-2
COc1ccc(/C=N/Nc2nc(Nc3ccccc3)nc(N3CCCCC3)n2)c(OC)c1	6	6	1	5	0.9	100*
Cc1cc(-c2nn(-c3ccccc3F)cc2CNCCc2cnccn2)c(C)s1	0	2	1	21	1.1	16
CC1CC(C)CN(c2ncnc3c2cnn3Cc2ccc(Cl)cc2)C1 (stereo not drawn)	-3	76*	0.8	24	0.9	9
CCn1ccnc1CN1CCC(CO)(CCOc2ccccc2)CC1	11	-7	0.9	-7	1	1
CC(C)N1CCC(N2CCN(Cc3ccc(-c4ccc(Cl)cc4)o3)CC2CCO)CC1 (stereo not drawn)	.	1	0.8	-9	0.9	88*
Oc1ccc(-c2csc(-c3ccccc3)n2)cc1O	-7	5	0.4	10	0.7	59*
Cc1cc([N+](=O)[O-])nn1CCCC(=O)Nc1cccc(Cl)c1Cl	-7	18	1.1	29	1	-1
O=C(Nc1cccc(Cl)c1)NC1(C(=O)NCc2cccs2)CCCCC1	-16	8	0.9	14	0.9	62*
O=C(CSc1ccc(-c2ccccn2)nn1)N1CCCc2ccccc21	-1	23	1	1	1.1	-2
CCN(Cc1ccccc1)C(c1ccc(C(F)(F)F)cc1)c1nnnn1C(C)(C)C (stereo not drawn)	0	73*	.	4	.	28
OCCC1CN(Cc2cccn2-c2cccnc2)CCN1C1CCCCC1 (stereo not drawn)	.	3	1	-3	1	-1
O=C(NCC1CCCO1)c1ccc(N2CCCCC2)nc1 (stereo not drawn)	3	-34	0.9	-8	0.9	-3
Cc1cc(Cl)ccc1OC(C)C(=O)N1CCCN(C(=O)C(C)Oc2ccc(Cl)cc2C)CC1 (stereo not drawn)	8	60*	0.8	-102	1	99*
CC(=O)c1nn(-c2ccccc2)cc1C(=O)c1cccc(Br)c1	11	5	1.1	29	1.1	-5
C=C(C)C(=O)Nc1cccnc1Oc1ccc(F)cc1F	-12	.	.	3	.	.
Cc1cc(C)c2nc(C)cc(Nc3ccc(C(=O)N4CCOCC4)cc3)c2c1	7	.	.	-7	.	.
Cn1c(C(=O)NCCCN2CCCCCC2)cc2c(=O)n(C)c3ccccc3c21	7	14	0.8	-58	0.8	67*
COc1ccc(NC(=O)C(c2cc3c(cc2[N+](=O)[O-])OCO3)N(C)c2ccccc2)cc1 (stereo not drawn)	1	9	0.7	-25	0.6	81*
CC(=N)c1c(O)c2ccccc2oc1=O	-6	.	.	0	.	.
CCN(Cc1ccccc1)Cc1nnnn1Cc1ccccc1	-23	4	0.9	18	0.9	17
C=CCc1c(C)nc(N2CCSCC2)[nH]c1=O	-3	.	.	-16	.	.
Cc1cc(C)c(OCCOCCN(C)C)c(Br)c1	-2	-4	1.1	-17	1.1	96*
Cc1sc(NC(=O)c2ccco2)c(CN2CCC(C)CC2)c1C	9	6	0.9	4	1	4
SMILES	Rad51 HR inh	WT yeast gro inh	PMI act	m-calpain inh	PMI act satM6P	Lmaj promast
CC(C)c1ccc(/C=C/C(=O)NCCCc2ccccc2)cc1	8	61*	1	22	1.1	-1
Cc1ccc(C)c(S(=O)(=O)Nc2ccccc2C(=O)Nc2cc(C)on2)c1	-3	10	0.9	i	0.9	35
COc1ccc(CC2(CO)CCN(Cc3cnn(-c4ccc(F)cc4)c3)CC2)cc1	8	10	0.8	1	0.8	84*
CCCc1nc(NCc2ccncc2)c2nnn(Cc3ccccc3F)c2n1	-6	18	1	-4	1	57*
CNC(=O)C1CC(=O)N(CCCc2ccccc2)C(=Nc2ccccc2)S1 (stereo not drawn)	-1	11	0.9	21	0.9	55*
COc1ccc2nc(N3C(=O)/C(=C/c4ccc(Cl)cc4)NC3=S)sc2c1	-34	-7	1.2	-25	1.1	60*
Cc1noc(C)c1S(=O)(=O)N1CCCC(C(=O)c2cccc(OC(C)C)c2)C1 (stereo not drawn)	1	18	0.9	0	0.9	56*
CCCCC(=O)Nc1ccc(C(N)=O)cc1	-6	2	1	6	0.9	-9
OCCC1CN(Cc2cccn2-c2ncccn2)CCN1C1CCCC1 (stereo not drawn)	22	11	1	-34	1	12
COCCn1nnnc1C(c1cccs1)N1CCN(c2ccccc2)CC1 (stereo not drawn)	-2	-13	1	-15	1	-4
COc1cc(NC(=S)Nc2cccc(Cl)c2Cl)c(OC)cc1Cl	0	-7	0.8	7	0.8	59*
c1ccc(COc2ccc(OCCN3CCCC3)cc2)cc1	.	10	0.9	-7	0.8	100*
CCOC(=O)C1(C)/C(=N/Nc2ccc(S(N)(=O)=O)cc2)C(=O)C(=O)N1c1ccccc1 (stereo not drawn)	10	-1	1.1	27	0.7	2
C=CCc1ccccc1OCC(O)CN1CCN(c2ccc(OC)cc2)CC1 (stereo not drawn)	2	-5	0.9	11	0.9	70*
Cc1ccc(C(OCC(O)CN2CCCCC2CO)c2ccccc2)cc1 (stereo not drawn)	23	-17	0.9	1	1	84*
Cc1cc(C(=O)Nc2cccnc2)cs1	77*	-3	0.9	-19	0.9	1
Cc1c(CCOC(=O)C23CC4CC(CC(C)(C4)C2)C3)sc[n+]1CC(=O)c1ccccc1	0	21	0.8	10	0.9	3
N#CCCN(Cc1ccccc1)C(=S)Nc1ccccc1	-6	-11	1	-17	0.9	52*
N#CCc1nn2c3c(cnc2c1C#N)C(=O)CCC3	-5	11	1.1	0	0.6	3
Clc1ccccc1CN1CCN(CCCc2ccccc2)CC1	-9	16	1.2	34	1.3	93*
CN1CCN(C2=Cc3cc(Cl)ccc3Sc3cc(F)ccc32)CC1	8	95*	1.1	-16	1.1	100*
O=C(/C=C/C=C/c1ccccc1)c1ccco1	-9	.	.	-26	.	.
COc1ccccc1OCCNC(=O)/C=C/c1ccc([N+](=O)[O-])cc1	18	9	0.9	21	0.9	5
